The list is not random: actives were taken first. Their share in the collection is about 4.7%.
GAA850 FXN act: frataxin GAA850 promoter activation | activation, % at 6 µM | AID 540364 | HEK293 lucGAA850 FXN promoter luciferase reporter, 24 h; percent of 10 µM SAHA response | 360,000 tested, 0.56% active;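 active = activation above the average of all compounds screened plus 3 SD, cutoff fixed separately per campaign, cut at about 7.5% in these data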
m5-HT2A agonist: agonists of mouse serotonin 5-HT2A receptor (HTR2A); activation, % at 7.6 µM; P35363; 360,000 tested, 0.66% active; CHO-K1 mHTR2A beta-arrestin complementation, luminescence; percent of 30 µM serotonin response;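 active = activation above a run cutoff, the mean activation of all tested compounds plus 3 SD, cut at about 14% in these data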
MC4R barr agon: agonists of human melanocortin 4 receptor (MC4R) beta-arrestin | P32245 | U2OS MC4R beta-arrestin complementation, luminescence; percent of melanotan II response, DMSO zero | activation, % at 8.9 µM | 360,000 tested, 0.98% active;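 active = activation above a per-plate cutoff, the mean activation of sample wells on that plate plus 3 SD, cut at about 8% in these data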
AHR activator: activators of human aryl hydrocarbon receptor | P35869 | AHR-responsive luciferase reporter cells, luminescence | 320,000 tested, 2.5% active | activation, % at 5 µM; in the data active = activation above about 47%
Target sequence (P35869 whole entry, looked up): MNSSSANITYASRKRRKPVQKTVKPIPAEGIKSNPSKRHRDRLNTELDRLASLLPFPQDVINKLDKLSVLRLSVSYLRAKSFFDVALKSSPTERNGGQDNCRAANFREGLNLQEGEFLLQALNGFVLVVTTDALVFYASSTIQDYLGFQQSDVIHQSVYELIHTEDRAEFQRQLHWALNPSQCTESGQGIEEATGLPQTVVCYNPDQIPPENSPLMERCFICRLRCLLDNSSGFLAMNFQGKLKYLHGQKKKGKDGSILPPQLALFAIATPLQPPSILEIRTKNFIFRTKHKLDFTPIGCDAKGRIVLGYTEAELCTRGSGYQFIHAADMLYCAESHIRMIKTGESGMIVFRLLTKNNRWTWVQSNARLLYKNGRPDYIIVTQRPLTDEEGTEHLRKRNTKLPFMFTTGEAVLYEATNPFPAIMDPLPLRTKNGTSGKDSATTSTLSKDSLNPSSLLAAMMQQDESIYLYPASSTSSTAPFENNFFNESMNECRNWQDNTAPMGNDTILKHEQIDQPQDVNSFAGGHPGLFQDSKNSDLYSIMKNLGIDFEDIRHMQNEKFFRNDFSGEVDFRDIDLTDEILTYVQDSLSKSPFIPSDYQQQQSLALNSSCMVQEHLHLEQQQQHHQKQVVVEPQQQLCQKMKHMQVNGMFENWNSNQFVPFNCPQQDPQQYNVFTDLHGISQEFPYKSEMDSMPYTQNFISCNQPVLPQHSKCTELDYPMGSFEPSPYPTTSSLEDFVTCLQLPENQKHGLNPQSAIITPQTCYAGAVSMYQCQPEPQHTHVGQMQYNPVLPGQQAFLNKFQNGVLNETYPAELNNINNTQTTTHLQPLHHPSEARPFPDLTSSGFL
MC4R antag cAMP: human MC4R antagonism in cAMP assay. P32245. inhibition, % at 6.5 µM. 360,000 tested, 0.48% active. AID 540295. MC4R-expressing cells, MTII-stimulated cAMP, LANCE TR-FRET;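 active = inhibition above its plate's cutoff, the mean of tested wells on that plate plus 3 SD, cut at about 29% in these data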
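Assay system: U2OS cells stably expressing human melanocortin 4 receptor (MC4R) / Dosing: 6.5 µM / Timing: compound 30 min, challenge 1 h, detection 1 h / Measured by: Eu-cAMP/anti-cAMP TR-FRET, emission 671 nm / Replicates: singlicate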
Numbers stand for hits; – = inactive; · = no result given.

SMILES	GAA850 FXN act	m5-HT2A agonist	MC4R barr agon	AHR activator	MC4R antag cAMP
CN(Cc1ccccc1)C(=O)c1csc([C@H]2C[C@H](O)[C@@H](CO)O2)n1	–	–	–	·	–
Cc1cccc(C)c1C(O)c1ncc(-c2ccc(F)cc2)[nH]1 (stereo not given)	–	–	–	·	–
CCC(O)c1cc2c(cc1NC(=O)c1ccc(C)cc1)OCCO2 (stereo not given)	–	–	–	63	–
O=C(Nc1ccc(-c2nc3ccccc3[nH]2)cc1)c1ccco1	8.6	–	–	–	–
COc1ccc(CCNc2nc(-c3ccncc3)cs2)cc1OC	–	–	–	66.4	–
C[n+]1c2n(c3ccccc31)N=C(c1ccc(Br)cc1)CS2	–	–	–	60	–
Cc1ccc(S(=O)(=O)CCC(=O)c2cccc([N+](=O)[O-])c2)cc1	–	–	–	–	31
COc1ccc(-n2nnnc2C(c2ccccc2)N2CCN(C/C=C/c3ccccc3)CC2)cc1 (stereo not given)	·	–	·	·	·
Cc1sc2nc(CN3CCOCC3)nc(NS(=O)(=O)c3cc(Cl)ccc3Cl)c2c1C	–	–	–	–	–
CC(=O)Nc1nc(C)c(-c2csc(Nc3cccc(C(C)=O)c3)n2)s1	–	–	–	57	–
CS(=O)(=O)c1sc(C#N)c2c1C(=O)CC(c1ccccc1)C2 (stereo not given)	–	–	–	–	32.9
Cn1ncc2c(O/N=C(\N)c3ccc(C(C)(C)C)cc3)ncnc21	–	–	36	–	–
Cc1cc(C(=O)N/N=C/c2c(C)[nH]c3ccccc23)n[nH]1	–	–	–	–	–
Cn1c(C(=O)O)cc2cc(F)ccc21	–	–	–	54	–
Cc1ccc(-c2cc(N)n(-c3ccc(C)cc3)n2)cc1	–	–	–	52	–
CCOc1ccccc1C(=O)Oc1ccc2ccc(=O)oc2c1	–	–	–	–	–
COC[C@@H]1CCCN1[C@@H]1CS(=O)(=O)N[C@H]1COCc1ccccc1	·	–	·	·	·
C#CCn1cc(/C=C2\NC(=O)NC2=O)c2ccccc21	–	–	–	77	–
COc1cc2c(cc1OC)C(=O)C(Br)CC2 (stereo not given)	–	–	–	·	–
CCOc1ccc(OCc2ccc(C(=O)NN)o2)cc1	–	–	–	–	–
Cn1c(=O)c2cc3c(nc2n(C)c1=O)CC(c1ccccc1)CC3=O (stereo not given)	–	–	–	59	–
Cc1cc(C)nc(SCC(=O)N2CCCCC2)n1	–	–	–	–	–
CC(=O)c1cc2c(cc1N/C(=N/S(=O)(=O)c1ccccc1)c1ccc(Cl)cc1)OCO2	–	–	–	94	–
O=C(Nc1nccs1)c1cc(-c2ccccn2)nc2c(Cl)cccc12	–	–	–	76	–
COc1ccc(OCc2cc(C(=O)NC3CCOC(C)(C)C3)no2)c2ccccc12 (stereo not given)	–	–	–	67	–
SMILES	GAA850 FXN act	m5-HT2A agonist	MC4R barr agon	AHR activator	MC4R antag cAMP
COc1cc(/C=C2\NC(=S)N(C)C2=O)ccc1OCc1cccc(F)c1	–	–	–	–	–
COc1cc2c(cc1OC)/C(=C/C(=O)c1ccc(OC)c([N+](=O)[O-])c1)NCC2	–	–	–	·	–
O=C1N[C@H](C(=O)O)CS1	·	·	·	–	·
COc1ccc(OC)c(NP2(=O)OCC(C)([N+](=O)[O-])CO2)c1 (stereo not given)	–	–	–	·	–
COc1ccc(OCC(O)Cn2c(=N)n(Cc3ccccc3)c3ccccc32)cc1 (stereo not given)	–	–	–	–	–
COc1ccc(C(N)c2csc(Nc3cc(Oc4ccccc4)ncn3)n2)cc1 (stereo not given)	–	–	–	·	–
Cc1ccc(S(=O)(=O)N(C)C[C@@H]2OCc3cnnn3CCCC(=O)N([C@@H](C)CO)C[C@H]2C)cc1	–	–	–	·	–
CNC(=O)CC12CC3CC(CC(C3)C1)C2	–	–	–	–	–
CC(=O)Nc1ccc2c(c1)C(=O)N(c1cccc(C)c1)C2=O	–	–	–	–	–
O=C(NCCOc1nc(N2CCCCC2)nc(N2CCCCC2)n1)Nc1ccccc1	–	–	–	–	–
CC(=O)c1cnc2cc(-c3ccc(Cl)cc3)nn2c1C	–	–	–	71	–
O=C(NC1CCCCC1)c1ccc(-c2ccccc2)cc1	–	–	–	–	–
COc1cc(/C=N/Nc2nc3ccccc3s2)cc([N+](=O)[O-])c1O	–	–	–	–	–
COc1ccc(NC(=O)CSc2ccccc2)cc1S(=O)(=O)N1CCOCC1	–	–	–	–	–
c1ccc2c(c1)[nH]c1c(N3CCC4(CC3)OCCO4)ncnc12	–	–	–	66	–
COc1ccc(-c2nc3ccc([N+](=O)[O-])cc3o2)cc1	–	–	–	–	–
O=C(COC(=O)c1cc(C(F)(F)F)cc(C(F)(F)F)c1)NCc1ccc(Cl)cc1	–	–	8.7	–	–
Cc1ccc(-c2nc(Nc3ccc(N4CCOCC4)cc3)c3ccccc3n2)cc1	–	–	–	70.5	–
O=C(OCc1cn([C@H]2C[C@H](c3ccc(Cl)cc3)N(C(=O)C3CCCCC3)C[C@@H]2O)nn1)c1ccccc1	–	–	–	·	–
O=C(CNC(=O)c1ccccn1)N/N=C/c1ccc2c(c1)OCO2	–	–	–	68	–
CC(=O)n1cc([C@H]2C=C(C(N)=O)O[C@@H](OCc3ccc(CO)cc3)C2)c2ccccc21	–	–	–	73	–
COc1ccccc1/C=C/C(=O)NC(=S)NCC1CCCO1 (stereo not given)	–	–	–	69	–
Cc1cc(C(=O)OCC(=O)Nc2cc(S(=O)(=O)N3CCOCC3)ccc2Cl)c(C)o1	–	–	–	–	–
COc1ccccc1NC(=O)NC(N)=O	–	–	–	–	–
COc1cccc(-c2nn(-c3ccccc3)cc2CN(C)C(C)c2ccon2)c1 (stereo not given)	–	–	–	68	–
SMILES	GAA850 FXN act	m5-HT2A agonist	MC4R barr agon	AHR activator	MC4R antag cAMP
CCc1nc2ccc(C(=O)NCCCn3ccnc3)cn2c1N(C)C(=O)COc1ccccc1	–	–	–	·	–
COc1ccc2c(-c3cccnc3)cc(=O)[nH]c2c1	–	–	–	78	–
Cc1nnc(-c2cccc(Br)c2)c2cn(-c3ccc(Br)cc3)nc12	–	–	–	89	–
N#Cc1ccccc1Cn1c(=O)n(-c2ccc(CC(=O)NCc3ccco3)cc2)c(=O)c2sccc21	–	–	–	–	–
O=C(NN=C1c2ccccc2-c2ccccc21)c1ccccc1	–	–	–	59	–
O=C1NC2=C(CCc3ccccc32)C(c2ccc(Br)cc2)N1 (stereo not given)	–	–	–	61	–
Cc1cccc(C)c1NC(=O)C(c1ccc(-c2ccccc2)cc1)n1c(=O)c(-c2cc3ccccc3[nH]2)nc2ccccc21 (stereo not given)	·	–	·	·	·
COc1ccccc1C(=O)NC(=S)Nc1ccccc1N1CCCC1	–	–	–	53.0	–
Cc1ccc(C)c(OCC(O)CN2C(C)CCCC2C)c1 (stereo not given)	–	–	–	–	–
CCc1nc2ccc(C(=O)NCc3ccc(OC)cc3)cn2c1N(CC)CCOC	–	–	–	·	–
O=C(Nc1cccs1)Nc1ccccc1Br	–	–	–	57	–
